Consider 37 compounds from ChEMBL document CHEMBL4004850, “Rational design of reversible inhibitors for trehalose 6-phosphate phosphatases” (Eur J Med Chem, 2017).

pKi: −log10 of the molar value.

Experiment [1] deals with Mycobacterium tuberculosis. Briefly: Inhibition of Mycobacterium tuberculosis T6PP using T6P as substrate assessed as fraction of enzyme unbound with compound by measuring ratio of initial velocities of T6P substrate hydrolysis in presence and absence of compound at 1 mM after 5 mins by BioMol green dye based HTS assay. An outline of the steps:
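Mt-T6PP (5–25 nM, freshly purified) in 25 mM Hepes pH 7.5, 50 mM NaCl, 5 mM MgCl₂, 5% glycerol at 25 °C. T6P at Km. Initial velocity was measured with and without 1 mM inhibitor; released phosphate read as absorbance at 625 nm after 30 min incubation. VI/V is the unbound-enzyme fraction.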

A short description of experiment [2]: Inhibition of Mycobacterium tuberculosis T6PP using T6P as substrate by Lineweaver-Burk plot analysis. The method, boiled down: (§1)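 Continuous phosphate-release assay (EnzChek, MESG/purine nucleoside phosphorylase) at 25 °C. Initial velocities of T6P hydrolysis by T6PP were taken at varied T6P with inhibitor at 0, Ki and 2×Ki. Km and Vmax come from double-reciprocal plots.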

Experiment [3] deals with Mycobacterium tuberculosis. Briefly: Inhibition of Mycobacterium tuberculosis T6PP assessed as Vmax for substrate using T6P as substrate by Lineweaver-Burk plot analysis. The method, boiled down: as §1
The test system of experiment [4] is Mycobacterium tuberculosis. Put plainly: Inhibition of Mycobacterium tuberculosis T6PP assessed as Km for substrate using T6P as substrate at 1 mM by Lineweaver-Burk plot analysis. An outline of the steps:
as §1

As for `OC[C@H]1O[C@@H](Nc2ccccc2)[C@H](O)[C@@H](O)[C@@H]1O`, the Ratio in experiment [1] turned out to be 0.88.

Take `OC[C@H]1O[C@@H](NC(=S)Nc2ccccc2)[C@H](O)[C@@H](O)[C@@H]1O`: the Ratio in experiment [1] was determined as 1.04.

In the case of `NS(=O)(=O)OCc1cccc(N[C@@H]2O[C@H](CO)[C@@H](O)[C@H](O)[C@H]2O)c1`, in experiment [1], the Ratio stood at 1.17.

Take `O=[N+]([O-])c1ccc(O[C@@H]2O[C@H](COS(=O)(=O)O)[C@@H](O)[C@H](O)[C@H]2O)cc1`: the Ratio in experiment [1] was found to be 1.27.

Consider `CO[C@H]1O[C@H](COS(=O)(=O)O)[C@@H](O)[C@H](O)[C@H]1O`, for which the Ratio in experiment [1] worked out at 0.91.

Turning to `O=S(=O)(O)OC[C@H]1O[C@H](OCc2ccccc2)[C@H](O)[C@@H](O)[C@@H]1O`, the Ratio in experiment [1] stood at 0.83.

Take `CO[C@H]1O[C@H](COS(=O)(=O)O)[C@@H](OCc2ccccc2)[C@H](O)[C@H]1O`: the Ratio in experiment [1] came out at 1.11.

With `CCCCCCc1ccc(O[C@@H]2O[C@H](COS(=O)(=O)O)[C@@H](O)[C@H](O)[C@H]2O)cc1`, the pKi (as a rule, the Ki on a negative log10 scale, so that one unit is a factor of ten) in experiment [2] is < 3.40.

Turning to `O=S(=O)(O)OC[C@H]1O[C@@H](Oc2ccc(F)c(F)c2)[C@H](O)[C@@H](O)[C@@H]1O`, the Ratio in experiment [1] was found to be 0.8.

As to `OC[C@H]1O[C@@H](Oc2ccccc2)[C@H](O)[C@@H](O)[C@@H]1O`, the Ratio in experiment [1] was 0.81.

For `Nc1ccc(O[C@@H]2O[C@H](COS(=O)(=O)O)[C@@H](O)[C@H](O)[C@H]2O)cc1`, the Ratio in experiment [1] came to 1.

For `CO[C@H]1O[C@H](COS(=O)(=O)O)[C@@H](O)[C@H](OCc2ccccc2)[C@H]1O`, in experiment [1], the Ratio stood at 1.16.

As to `OC[C@H]1O[C@H](Oc2ccccc2)[C@H](O)[C@@H](O)[C@@H]1O`, the Ratio in experiment [1] is 0.88.

Take `O=S(=O)(O)OC[C@H]1O[C@H](O)[C@H](O)[C@@H](O)[C@@H]1O`: the Ratio in experiment [1] came out at 0.97.

As to `O=S(=O)(O)OCc1cccc(O[C@@H]2O[C@H](CO)[C@@H](O)[C@H](O)[C@H]2O)c1`, in experiment [1], the Ratio was 0.96.

As for `O=P(O)(O)OC[C@H]1O[C@@H](Oc2ccccc2)[C@H](O)[C@@H](O)[C@@H]1O`, in experiment [1], the Ratio was 0.94.

As to `O=Cc1ccccc1O[C@@H]1O[C@H](COS(=O)(=O)O)[C@@H](O)[C@H](O)[C@H]1O`, the Ratio in experiment [1] came to 1.17.

Regarding `O=S(=O)(O)OC[C@H]1O[C@@H](Oc2ccc(-c3ccccc3)cc2)[C@H](O)[C@@H](O)[C@@H]1O`, the pKi in experiment [2] was 2.80. The Ratio in experiment [1] came out at 0.58. For the same compound, in experiment [3], the Vmax (commonly the rate approached at saturating substrate) turned out to be 0.0271 µM/s. The Km (commonly the concentration of substrate that gives half-maximal velocity) in experiment [4] is 838 µM.

With `OC[C@H]1O[C@H](O[C@H]2O[C@H](CO)[C@@H](O)[C@H](O)[C@H]2O)[C@H](O)[C@@H](O)[C@@H]1O` [TREHALOSE], in experiment [1], the Ratio amounted to 0.83.

As for `O=Cc1ccc(O[C@@H]2O[C@H](COS(=O)(=O)O)[C@@H](O)[C@H](O)[C@H]2O)cc1`, in experiment [1], the Ratio is 0.87.

Regarding `O=S(=O)(O)OC[C@H]1O[C@@H](Oc2ccc(CO)cc2)[C@H](O)[C@@H](O)[C@@H]1O`, in experiment [1], the Ratio came out at 0.85.

In experiment [2], `CCCCCCCCc1ccc(O[C@H]2O[C@H](COS(=O)(=O)O)[C@@H](O)[C@H](O)[C@H]2O)cc1` showed a pKi of 4.00.

With `O=S(=O)(O)OC[C@H]1O[C@@H](Oc2ccccc2CO)[C@H](O)[C@@H](O)[C@@H]1O`, the Ratio in experiment [1] was 0.89.

With `O=S(=O)(O)OC[C@H]1O[C@@H](Oc2ccccc2)[C@H](O)[C@@H](O)[C@@H]1O`, in experiment [1], the Ratio was found to be 0.94.

In the case of `OC[C@H]1O[C@@H](n2cc(-c3ccccc3)nn2)[C@H](O)[C@@H](O)[C@@H]1O`, the Ratio in experiment [1] was 0.95.

Regarding `CCCCCCc1ccc(O[C@H]2O[C@H](COS(=O)(=O)O)[C@@H](O)[C@H](O)[C@H]2O)cc1`, in experiment [2], the pKi is < 3.40.

For the compound `O=S(=O)(O)OC[C@H]1O[C@H](O[C@H]2O[C@H](CO)[C@@H](O)[C@H](O)[C@H]2O)[C@H](O)[C@@H](O)[C@@H]1O`, the pKi in experiment [2] was 3.89. Also, the Ratio in experiment [1] was 0.43.

In the case of `O=S(=O)(O)OC[C@H]1O[C@H](Oc2ccccc2)[C@H](O)[C@@H](O)[C@@H]1O`, in experiment [1], the Ratio stood at 1.17.

Compound `O=Cc1cccc(O[C@@H]2O[C@H](COS(=O)(=O)O)[C@@H](O)[C@H](O)[C@H]2O)c1` had a pKi in experiment [2] of 2.77. Further, the Ratio in experiment [1] is 0.67. In addition, the Vmax in experiment [3] was found to be 0.247 µM/s. Further, in experiment [4], the Km was 712 µM.

On to `CCCCCCCCO[C@@H]1O[C@H](COS(=O)(=O)O)[C@@H](O)[C@H](O)[C@H]1O`, for which, in experiment [1], the Ratio was 0.83.

Consider `O=S(=O)(O)OC[C@H]1O[C@@H](Oc2cccc3ccccc23)[C@H](O)[C@@H](O)[C@@H]1O`, for which, in experiment [1], the Ratio worked out at 0.85.

In the case of `CO[C@H]1O[C@H](COS(=O)(=O)O)[C@@H](O)[C@H](O)[C@H]1OCc1ccccc1`, the Ratio in experiment [1] came to 1.01.

Regarding `CCCCCCCCc1ccc(O[C@@H]2O[C@H](COS(=O)(=O)O)[C@@H](O)[C@H](O)[C@H]2O)cc1`, the negative logarithm of the Ki (pKi) in experiment [2] was < 3.52. In addition, in experiment [1], the Ratio turned out to be 0.42.

For `COc1cc(C=O)cc(OC)c1O[C@@H]1O[C@H](COS(=O)(=O)O)[C@@H](O)[C@H](O)[C@H]1O`, the Ratio in experiment [1] is 1.09.

For the compound `O=S(=O)(O)OC[C@H]1O[C@@H](n2cc(-c3ccccc3)nn2)[C@H](O)[C@@H](O)[C@@H]1O`, in experiment [1], the Ratio amounted to 0.98.

Regarding `O=S(=O)(O)OC[C@H]1O[C@@H](Oc2cccc(CO)c2)[C@H](O)[C@@H](O)[C@@H]1O`, in experiment [1], the Ratio amounted to 0.69.

On to `CC(=O)Nc1ccc(O[C@@H]2O[C@H](COS(=O)(=O)O)[C@@H](O)[C@H](O)[C@H]2O)cc1`, for which the Ratio in experiment [1] came to 0.94.
